Experimental data from ChEMBL document CHEMBL4152213, “Synthesis and biological evaluation of 2,5-disubstituted furan derivatives as P-glycoprotein inhibitors for Doxorubicin resistance in MCF-7/ADR cell” (Eur J Med Chem, 2018).
pEC50: −log10 of the molar value.

How the values were obtained:
Type in all cases: cell-based
[1] = Inhibition of P-gp in human MCF7/ADR cells assessed as cell viability after 48 hrs by MTT assay; settings: NCI/ADR-RES
How it was run: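 MTT assay in MCF-7/ADR cells: cells incubated 48 h with or without compounds, then 5 mg/mL MTT added for 3–4 h at 37 °C, 5% CO2. Formazan dissolved in EtOH/DMSO (1:1), OD at 570 and 650 nm. Data are the mean of three independent determinations of triplicate samples.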

Homo sapiens [2] = species: Homo sapiens; assay: Inhibition of P-gp in human MCF7/ADR cells assessed as increase in intracellular accumulation of doxorubicin at 20 uM after 2 days by fluorescence assay relative to doxorubicin alone
How it was run: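 MCF-7/ADR cells exposed to compounds at 20 μM for 2 days, with Doxorubicin 50 μM added on the second day. Cells trypsinized, washed twice in ice-cold PBS pH 7.4, kept on ice under 1 h, then cellular Doxorubicin fluorescence measured by flow cytometry. Doxorubicin-only cells set as 100% and untreated autofluorescence as 0%. Expressed as fold accumulation; three independent determinations in triplicate.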

Homo sapiens [3] = species: Homo sapiens; assay: Inhibition of P-gp in human MCF7/ADR cells assessed as assessed as potentiation of doxorubicin-induced antiproliferative activity by measuring doxorubicin antiproliferative activity at 20 uM after 2 days by MTT assay; design: scale not given: the % may be the effect or the level left
How it was run: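 MCF-7/ADR cells plated at 10,000/well, then treated the next day. Compounds at 20 μM plus Doxorubicin 5 μM for 2 days, washed twice, then Doxorubicin alone for 1 day. Read-out by MTT: 0.5 mg/mL, 1 h at 37 °C, DMSO, absorbance 570/630 nm. Growth inhibition given as % of untreated control. Eight wells per treatment; three independent determinations in triplicate.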

NCI/ADR-RES = assay: Cytotoxicity against human MCF7/ADR cells at 100 uM after 24 to 48 hrs by MTT assay relative to control
How it was run: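 MCF-7/ADR cells (RPMI 1640, 10% FBS, 37 °C, 5% CO2) exposed to compounds alone at 100 μM without Doxorubicin for 24 and 48 h. Viability by MTT: 5 mg/mL MTT, 3–4 h at 37 °C, formazan dissolved in EtOH/DMSO 1:1, OD at 570 and 650 nm. Cytotoxicity taken relative to untreated control.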

Compound	pEC50 [1]	also measured
O=C(c1ccc(-c2ccc([N+](=O)[O-])cc2)o1)N1CCc2ccccc2C1	4.90	
COc1ccc(-c2ccc(C(=O)N3CCc4ccccc4C3)o2)cc1	5.26	
O=C(c1ccc(-c2cccc(Cl)c2)o1)N1CCc2ccccc2C1	4.74	
COc1cc2c(cc1OC)CN(C(=O)c1ccc(-c3cccc([N+](=O)[O-])c3)o1)CC2	4.79	
O=C(c1ccc(-c2c(F)cccc2F)o1)N1CCc2ccccc2C1	4.81	
O=C(c1ccc(-c2cccc([N+](=O)[O-])c2)o1)N1CCCc2ccccc21	4.54	
COc1ccc(CCN(C)CCCC(C#N)(c2ccc(OC)c(OC)c2)C(C)C)cc1OC (configuration not stated) [VERAPAMIL]	4.69	fold change (FC) (Homo sapiens [2]): 3.6; Activity (Homo sapiens [3]): 52.5%
COc1cc2c(cc1OC)CN(C(=O)c1ccc(-c3ccccc3)o1)CC2	5.17	
COc1cc2c(cc1OC)CN(C(=O)c1ccc(-c3ccccc3Cl)o1)CC2	5.09	
O=C(c1ccc(-c2ccccc2[N+](=O)[O-])o1)N1CCCc2ccccc21	4.71	
O=C(c1ccc(-c2cccc(Cl)c2)o1)N1CCCc2ccccc21	4.76	
COc1cc2c(cc1OC)CN(C(=O)c1ccc(-c3ccc(Br)cc3)o1)CC2	5.36	fold change (FC) (Homo sapiens [2]): 5; Activity (NCI/ADR-RES): < 15%; Activity (Homo sapiens [3]): 79.8%
O=C(c1ccc(-c2ccc(Cl)cc2)o1)N1CCc2ccccc2C1	5.17	
O=C(c1ccc(-c2ccc(Br)cc2)o1)N1CCCc2ccccc21	5.04	
O=C(c1ccc(-c2ccccc2Cl)o1)N1CCc2ccccc2C1	4.99	
O=C(c1ccc(-c2ccccc2[N+](=O)[O-])o1)N1CCc2ccccc2C1	4.82	
O=C(c1ccc(-c2ccc(F)cc2)o1)N1CCCc2ccccc21	4.88	
COc1cc2c(cc1OC)CN(C(=O)c1ccc(-c3cccc(F)c3)o1)CC2	4.75	
O=C(c1ccc(-c2cccc(F)c2)o1)N1CCCc2ccccc21	4.56	
O=C(c1ccc(-c2ccc(F)cc2F)o1)N1CCCc2ccccc21	4.76	
O=C(c1ccc(-c2ccc(Br)cc2)o1)N1CCc2ccccc2C1	5.11	
COc1cc2c(cc1OC)CN(C(=O)c1ccc(-c3ccc(F)cc3)o1)CC2	5.07	
O=C(c1ccc(-c2ccccc2F)o1)N1CCCc2ccccc21	4.75	

Compound	pEC50 [1]	also measured
O=C(c1ccc(-c2ccccc2F)o1)N1CCc2ccccc2C1	4.83	
COc1cc2c(cc1OC)CN(C(=O)c1ccc(-c3ccccc3[N+](=O)[O-])o1)CC2	4.86	
O=C(c1ccc(-c2cccc(F)c2)o1)N1CCc2ccccc2C1	4.69	
O=C(c1ccc(-c2ccccc2)o1)N1CCCc2ccccc21	4.96	
O=C(c1ccc(-c2c(F)cccc2F)o1)N1CCCc2ccccc21	4.71	
COc1cc2c(cc1OC)CN(C(=O)c1ccc(-c3c(F)cccc3F)o1)CC2	4.89	
O=C(c1ccc(-c2ccccc2Cl)o1)N1CCCc2ccccc21	4.86	
O=C(c1ccc(-c2ccc(Cl)cc2)o1)N1CCCc2ccccc21	5.08	
COc1cc2c(cc1OC)CN(C(=O)c1ccc(-c3ccc(C)cc3)o1)CC2	5.28	
O=C(c1ccc(-c2ccc([N+](=O)[O-])cc2)o1)N1CCCc2ccccc21	4.81	
O=C(c1ccc(-c2ccc(F)cc2F)o1)N1CCc2ccccc2C1	4.90	
COc1cc2c(cc1OC)CN(C(=O)c1ccc(-c3ccc(Cl)cc3)o1)CC2	5.49	fold change (FC) (Homo sapiens [2]): 6.8; Activity (NCI/ADR-RES): < 15%; Activity (Homo sapiens [3]): 89.6%
O=C(c1ccc(-c2cccc([N+](=O)[O-])c2)o1)N1CCc2ccccc2C1	4.69	
COc1ccc(-c2ccc(C(=O)N3CCCc4ccccc43)o2)cc1	5.17	
COc1ccc(-c2ccc(C(=O)N3CCc4cc(OC)c(OC)cc4C3)o2)cc1	6.05	fold change (FC) (Homo sapiens [2]): 9.2; Activity (NCI/ADR-RES): < 15%; Activity (Homo sapiens [3]): 97.8%
O=C(c1ccc(-c2ccccc2)o1)N1CCc2ccccc2C1	5.08	
Cc1ccc(-c2ccc(C(=O)N3CCc4ccccc4C3)o2)cc1	5.09	
COc1cc2c(cc1OC)CN(C(=O)c1ccc(-c3ccccc3F)o1)CC2	4.96	
COc1cc2c(cc1OC)CN(C(=O)c1ccc(-c3ccc([N+](=O)[O-])cc3)o1)CC2	5.03	
COc1cc2c(cc1OC)CN(C(=O)c1ccc(-c3ccc(F)cc3F)o1)CC2	4.98	
Cc1ccc(-c2ccc(C(=O)N3CCCc4ccccc43)o2)cc1	5.04	
O=C(c1ccc(-c2ccc(F)cc2)o1)N1CCc2ccccc2C1	4.98	
COc1cc2c(cc1OC)CN(C(=O)c1ccc(-c3cccc(Cl)c3)o1)CC2	4.83	
